Data from the RNAGym collection of RNA variant scans (doi:10.1126/science.aae0568).
Fewer inactive variants are shown than the library holds.

B1: tRNA (parent)
chain: GUUCCGUUGGCGUAAUGGUAACGCGUCUCCCUCCUAAGGAGAAGACUGCGGGUUCGAGUCCCGUACGGAACG

Variants of: B1
Experiment: yeast fitness relative to wild type (ratio to wild type); higher = fitter; tRNA-Arg(CCU), competitive growth, 37 C, YPD
Method in brief: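 The tRNA-Arg(CCU) gene variants were made by chemical synthesis with a 3% per-site mutation rate at 69 sites and inserted at the native genomic locus of Saccharomyces cerevisiae. After pooling, the strains were competed in YPD at 37°C for 24 hours in six parallel replicates. Gene amplicons from the start population and each end population were read by 100-nucleotide paired-end sequencing, and Darwinian fitness relative to wild type was taken from genotype frequency changes. Genotypes needed ≥ 100 starting reads, and estimates < 0.5 were set to 0.5.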

Q: For U8A A15U C27G A36G, which yeast fitness is on record?
A: The yeast fitness was 0.569.

Q: With G10C A14U U19A C22U G68A as the variant, how does the yeast fitness read?
A: The yeast fitness was no more than 0.5.

Q: Which yeast fitness does the source give for G12A A20U G56C G58C here?
A: Its yeast fitness is no more than 0.5.

Q: Which yeast fitness does the source give for A15G G39C A42C here?
A: Its yeast fitness is 0.553.

Q: With G6A C22U A42C G52A G56C as the variant, how does the yeast fitness read?
A: The yeast fitness was no more than 0.5.

Q: For C4U C22G U54A, which yeast fitness is on record?
A: Its yeast fitness is 0.558.

Q: With A37U C46G U54C C61A as the variant, how does the yeast fitness read?
A: Its yeast fitness is 0.543.

Q: Which yeast fitness does the source give for G10C C66U here?
A: Its yeast fitness is 0.577.

Q: With U19A G51A as the variant, how does the yeast fitness read?
A: Its yeast fitness is 0.768.

Q: With G18C A45U G50C C55G U64C as the variant, how does the yeast fitness read?
A: Its yeast fitness is no more than 0.5.

Q: Which yeast fitness does the source give for A42G G63C here?
A: Its yeast fitness is 0.69.

Q: Which yeast fitness does the source give for A21G C33A A40C here?
A: The yeast fitness was 0.527.

Q: With G6C C11A C22A C29G as the variant, how does the yeast fitness read?
A: The yeast fitness was no more than 0.5.

Q: With C34U A43G U54C as the variant, how does the yeast fitness read?
A: Its yeast fitness is no more than 0.5.

Q: For U3A U16C C46U C49U, which yeast fitness is on record?
A: The yeast fitness was no more than 0.5.

Q: For U2A G9A G48C G50A, which yeast fitness is on record?
A: Its yeast fitness is no more than 0.5.

Q: For A15C A20U C31G, which yeast fitness is on record?
A: The yeast fitness was 0.562.

Q: For U2A C11G C61A, which yeast fitness is on record?
A: The yeast fitness was no more than 0.5.

Q: With C27U A43C C60A as the variant, how does the yeast fitness read?
A: Its yeast fitness is no more than 0.5.

Q: With U26A A45G U54C as the variant, how does the yeast fitness read?
A: The yeast fitness was 0.52.

Q: For G9A U16C U28G U59A, which yeast fitness is on record?
A: The yeast fitness was no more than 0.5.

Q: With C5U C55U G56C C62U as the variant, how does the yeast fitness read?
A: The yeast fitness was 0.932.

Q: Which yeast fitness does the source give for G6A A15G U54C here?
A: The yeast fitness was no more than 0.5.

Q: With C22A U28G as the variant, how does the yeast fitness read?
A: The yeast fitness was 0.625.

Q: Which yeast fitness does the source give for C4G C34U G67A A69U here?
A: Its yeast fitness is no more than 0.5.

Q: Which yeast fitness does the source give for G63U C66A A69U here?
A: The yeast fitness was no more than 0.5.

Q: Which yeast fitness does the source give for C11G C27U A43C here?
A: Its yeast fitness is 0.502.

Q: With C22A G23A C33U C34G G67C A69C as the variant, how does the yeast fitness read?
A: Its yeast fitness is no more than 0.5.

Q: Which yeast fitness does the source give for G18A C34U G67A here?
A: Its yeast fitness is no more than 0.5.

Q: Which yeast fitness does the source give for G23A A45G A69C here?
A: Its yeast fitness is 0.507.

Q: With U35A G51C A57U as the variant, how does the yeast fitness read?
A: The yeast fitness was 0.539.

Q: With U2G U26C C49U C55A as the variant, how does the yeast fitness read?
A: Its yeast fitness is no more than 0.5.

Q: Which yeast fitness does the source give for U26C C62U G67A here?
A: Its yeast fitness is 0.542.

Q: For U7C U19A C31U C49U, which yeast fitness is on record?
A: The yeast fitness was 0.678.

Q: With A14U A21G C61G A70U as the variant, how does the yeast fitness read?
A: Its yeast fitness is no more than 0.5.

Q: For U2G C5A U19A C30G A43C, which yeast fitness is on record?
A: Its yeast fitness is no more than 0.5.

Q: Which yeast fitness does the source give for G17C A37C A40C C61U here?
A: The yeast fitness was no more than 0.5.

Q: For U16G A36G A45G, which yeast fitness is on record?
A: The yeast fitness was 0.745.

Q: Which yeast fitness does the source give for U26C G44A A70U here?
A: The yeast fitness was 0.657.

Q: For A14U A43G C49U, which yeast fitness is on record?
A: The yeast fitness was no more than 0.5.

Q: Which yeast fitness does the source give for A45C C60U here?
A: The yeast fitness was 0.752.

Q: With G6A U7A U26C C34G G63A as the variant, how does the yeast fitness read?
A: Its yeast fitness is no more than 0.5.

Q: For U3C C11U C46U, which yeast fitness is on record?
A: Its yeast fitness is 1.1.

Q: Which yeast fitness does the source give for A15U A36C A40U A65U here?
A: The yeast fitness was no more than 0.5.

Q: With C4U C22G C60G as the variant, how does the yeast fitness read?
A: The yeast fitness was no more than 0.5.

Q: Which yeast fitness does the source give for U2A A20C G48C G67C here?
A: Its yeast fitness is no more than 0.5.

Q: For G18C C31A A37G G58C, which yeast fitness is on record?
A: Its yeast fitness is no more than 0.5.

Q: For C4U A40U, which yeast fitness is on record?
A: The yeast fitness was 0.898.

Q: For A37G C60A, which yeast fitness is on record?
A: Its yeast fitness is 0.661.

Q: Which yeast fitness does the source give for C11G U28A G39A G48A G58C here?
A: Its yeast fitness is 0.543.

Q: For A20U G48A U64C, which yeast fitness is on record?
A: The yeast fitness was 0.589.

Q: With C24U G25A C30U C46A C55G C60A as the variant, how does the yeast fitness read?
A: Its yeast fitness is no more than 0.5.

Q: For U13A C62G, which yeast fitness is on record?
A: The yeast fitness was 0.78.

Q: With U3G U13C C22A as the variant, how does the yeast fitness read?
A: The yeast fitness was 0.656.

Q: Which yeast fitness does the source give for G6A G23C here?
A: The yeast fitness was 0.643.

Q: With U2G A20G C22A A40C C46G G48A C49U as the variant, how does the yeast fitness read?
A: The yeast fitness was no more than 0.5.

Q: For C49U U59A A65U, which yeast fitness is on record?
A: Its yeast fitness is no more than 0.5.

Q: With G10A U19A A40C A42C as the variant, how does the yeast fitness read?
A: The yeast fitness was 0.541.

Q: For A42U U53A, which yeast fitness is on record?
A: Its yeast fitness is 0.565.

Q: Which yeast fitness does the source give for G6A A42G U64C here?
A: Its yeast fitness is 0.629.

Q: For G41C G50C C60U, which yeast fitness is on record?
A: The yeast fitness was no more than 0.5.

Q: With A21U C33A C34G G51C as the variant, how does the yeast fitness read?
A: The yeast fitness was no more than 0.5.

Q: For G10A C22U A70U, which yeast fitness is on record?
A: The yeast fitness was no more than 0.5.

Q: For U53A G67U G68A, which yeast fitness is on record?
A: Its yeast fitness is no more than 0.5.

Q: With C33U A37U as the variant, how does the yeast fitness read?
A: The yeast fitness was 0.55.

Q: Which yeast fitness does the source give for C11U C33U A69U here?
A: Its yeast fitness is 0.605.

Q: Which yeast fitness does the source give for C27G C31A A70C here?
A: Its yeast fitness is 0.539.

Q: Which yeast fitness does the source give for U7C U28A here?
A: The yeast fitness was 0.845.

Q: Which yeast fitness does the source give for C24G U47G here?
A: Its yeast fitness is no more than 0.5.

Q: With A15C C31A as the variant, how does the yeast fitness read?
A: The yeast fitness was 0.561.

Q: With A15U C34U G41C A69G as the variant, how does the yeast fitness read?
A: Its yeast fitness is no more than 0.5.

Q: With G12A U13C A15G U64C as the variant, how does the yeast fitness read?
A: The yeast fitness was 0.738.

Q: For U8A G18A C30A U32A U35G G67A, which yeast fitness is on record?
A: The yeast fitness was 0.527.

Q: With U8C C11A U19G A36G U54C A69C as the variant, how does the yeast fitness read?
A: Its yeast fitness is no more than 0.5.

Q: Which yeast fitness does the source give for A36C G39A here?
A: Its yeast fitness is no more than 0.5.

Q: With G6C G18C C22U C34G A36U C49A A57C C66U as the variant, how does the yeast fitness read?
A: The yeast fitness was no more than 0.5.

Q: With U2C A37U as the variant, how does the yeast fitness read?
A: The yeast fitness was 0.826.

Q: Which yeast fitness does the source give for C4U G17A G18A C34U G56C here?
A: The yeast fitness was no more than 0.5.

Q: Which yeast fitness does the source give for C30A G58C G63A here?
A: The yeast fitness was no more than 0.5.

Q: For U3G G17A C24A C34A C46G, which yeast fitness is on record?
A: Its yeast fitness is no more than 0.5.

Q: For C4G G50C C55G C62G, which yeast fitness is on record?
A: The yeast fitness was no more than 0.5.

Q: With A21C C30G C34G as the variant, how does the yeast fitness read?
A: The yeast fitness was 0.627.

Q: Which yeast fitness does the source give for C22A C34U U35G C61U here?
A: Its yeast fitness is no more than 0.5.
